Sequences and labels used below:
T1: Polyunsaturated fatty acid lipoxygenase ALOX15 (Homo sapiens, UniProt P16050)
T1 sequence (P16050 whole entry): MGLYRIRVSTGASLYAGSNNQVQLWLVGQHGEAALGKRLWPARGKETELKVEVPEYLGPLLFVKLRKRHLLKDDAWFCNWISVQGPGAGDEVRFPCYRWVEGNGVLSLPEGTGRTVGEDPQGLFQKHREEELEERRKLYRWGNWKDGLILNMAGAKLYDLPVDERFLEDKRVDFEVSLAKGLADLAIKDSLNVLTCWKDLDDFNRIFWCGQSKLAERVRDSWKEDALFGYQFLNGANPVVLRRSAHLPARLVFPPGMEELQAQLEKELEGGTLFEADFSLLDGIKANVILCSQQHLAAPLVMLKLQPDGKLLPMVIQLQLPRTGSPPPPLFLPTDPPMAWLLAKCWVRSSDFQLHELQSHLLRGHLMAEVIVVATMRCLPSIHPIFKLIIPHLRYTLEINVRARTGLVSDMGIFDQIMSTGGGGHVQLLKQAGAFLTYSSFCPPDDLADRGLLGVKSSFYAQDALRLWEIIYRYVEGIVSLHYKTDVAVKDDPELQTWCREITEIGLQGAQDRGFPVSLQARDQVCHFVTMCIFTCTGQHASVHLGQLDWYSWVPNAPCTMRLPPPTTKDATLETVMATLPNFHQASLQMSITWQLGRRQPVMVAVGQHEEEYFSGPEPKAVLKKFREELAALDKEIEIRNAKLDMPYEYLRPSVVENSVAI

T2: Polyunsaturated fatty acid lipoxygenase ALOX15 (Mus musculus) (UniProt P39654)
T2 sequence (whole entry): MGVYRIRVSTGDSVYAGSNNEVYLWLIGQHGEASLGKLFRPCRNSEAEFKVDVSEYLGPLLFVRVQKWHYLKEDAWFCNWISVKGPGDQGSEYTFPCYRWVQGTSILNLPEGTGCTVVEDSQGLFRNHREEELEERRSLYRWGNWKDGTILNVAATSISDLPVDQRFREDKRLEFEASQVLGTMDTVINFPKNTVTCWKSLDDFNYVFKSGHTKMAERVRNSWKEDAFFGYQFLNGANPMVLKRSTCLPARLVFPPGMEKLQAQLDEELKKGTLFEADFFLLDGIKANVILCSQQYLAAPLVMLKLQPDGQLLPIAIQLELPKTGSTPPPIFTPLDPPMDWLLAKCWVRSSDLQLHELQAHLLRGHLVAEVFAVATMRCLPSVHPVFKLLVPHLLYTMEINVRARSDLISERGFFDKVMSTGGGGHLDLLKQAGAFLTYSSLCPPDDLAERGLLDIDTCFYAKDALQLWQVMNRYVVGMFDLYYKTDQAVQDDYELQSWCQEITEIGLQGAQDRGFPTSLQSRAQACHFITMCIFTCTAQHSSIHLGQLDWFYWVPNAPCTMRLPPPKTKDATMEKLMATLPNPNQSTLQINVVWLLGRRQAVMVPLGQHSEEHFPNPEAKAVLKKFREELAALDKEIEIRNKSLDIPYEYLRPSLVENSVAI

B1: Polyunsaturated fatty acid lipoxygenase ALOX15 (Homo sapiens), P16050 (protein)
chain: MGLYRIRVSTGASLYAGSNNQVQLWLVGQHGEAALGKRLWPARGKETELKVEVPEYLGPLLFVKLRKRHLLKDDAWFCNWISVQGPGAGDEVRFPCYRWVEGNGVLSLPEGTGRTVGEDPQGLFQKHREEELEERRKLYRWGNWKDGLILNMAGAKLYDLPVDERFLEDKRVDFEVSLAKGLADLAIKDSLNVLTCWKDLDDFNRIFWCGQSKLAERVRDSWKEDALFGYQFLNGANPVVLRRSAHLPARLVFPPGMEELQAQLEKELEGGTLFEADFSLLDGIKANVILCSQQHLAAPLVMLKLQPDGKLLPMVIQLQLPRTGSPPPPLFLPTDPPMAWLLAKCWVRSSDFQLHELQSHLLRGHLMAEVIVVATMRCLPSIHPIFKLIIPHLRYTLEINVRARTGLVSDMGIFDQIMSTGGGGHVQLLKQAGAFLTYSSFCPPDDLADRGLLGVKSSFYAQDALRLWEIIYRYVEGIVSLHYKTDVAVKDDPELQTWCREITEIGLQGAQDRGFPVSLQARDQVCHFVTMCIFTCTGQHASVHLGQLDWYSWVPNAPCTMRLPPPTTKDATLETVMATLPNFHQASLQMSITWQLGRRQPVMVAVGQHEEEYFSGPEPKAVLKKFREELAALDKEIEIRNAKLDMPYEYLRPSVVENSVAI

Calls of active or inactive are those of the source. The rule behind the calls is not given here. Some results are limits rather than exact numbers.

The values that follow come from ChEMBL document CHEMBL3871264, “Design of a novel thiophene inhibitor of 15-lipoxygenase-1 with both anti-inflammatory and neuroprotective properties” (Eur J Med Chem, 2016).

The target in one data set is T1, Polyunsaturated fatty acid lipoxygenase ALOX15. Description: Inhibition of human 15-LOX-1 assessed as reduction in conversion of linoleic acid to 13(S)-HpODE incubated for 10 mins followed by linoleic acid addition by UV-absorbance analysis.
Conditions: not given
The IC50 is the concentration at which inhibition is half-maximal. Consider `CCCCNC(=O)c1cc(CCC)sc1N`, for which the concentration for half-maximal inhibition (IC50) is 50 to 65.4 µM.
With `CCCCCc1cc(C(=O)NCCCC)c(N)s1`, the half-inhibitory concentration (IC50) lay within 50 to 61.4 µM.
On the same count and under the same terms, with `CCCCNC(=O)c1c(N)sc(-c2ccc(Cl)cc2)c1CCCC` the figure was above 50 µM.
Still for that read-out and setting: the figure for `Nc1sc(-c2ccccc2)cc1C(=O)NCCCCc1ccccc1` is 50 to 81.7 µM; for `CCCCNC(=O)c1c(N)sc(-c2ccccc2)c1C` it is above 50 µM.
The same measure, in the same setting: the figure for `CCCCNC(=O)c1cc(CC)sc1N` is 50 to 65.3 µM; for `CCCCNC(=O)c1cc(-c2ccc(Cl)cc2)sc1N` it is 50 to 519 µM; for `CCCCNC(=O)c1cc(C)sc1N` it is 50 to 354 µM.
In the case of `CCCCNC(=O)c1cc(Cc2ccccc2)sc1N`, the half-maximal inhibitory concentration (IC50) was 50 to 115 µM.
In the case of `CCCCn1c(=O)[nH]c2sc(-c3ccccc3)cc2c1=O`, the 50% inhibitory concentration (IC50) is 50 to 67.3 µM.
Same read-out and setting: with `CCCCNC(=O)c1c(N)sc(-c2ccccc2)c1CCCC` the figure was above 50 µM; with `CCCCN(CCCC)C(=O)c1cc(-c2ccccc2)sc1N`, 50 to 152 µM.
In the case of `CCCCNC(=O)c1cc(-c2ccc(Br)cc2)sc1N`, the IC50 fell in the range of 50 to 71.1 µM.

Another data set has as its target T2, Polyunsaturated fatty acid lipoxygenase ALOX15 (Mus musculus). Description: Inhibition of 15-LOX-1 in mouse HT22 cells assessed as inhibition of glutamate-induced lipid peroxidation at 1 uM incubated for 14 to 16 hrs by BODIPY 581/591 C11 staining based FACS analysis. It is filed as cell-based. The settings on record: HT-22. A digest of the protocol: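 HT-22 cells were seeded at 5x10^4 per well and incubated overnight. They were then exposed to 4 mM glutamate in DMEM/10% FCS, with or without 10 µM test inhibitor or 1 µM PD146176, for 6-7 h or 14-16 h. Cells were stained with BODIPY 581/591 C11 at 2 µM final for 1 h at 37 °C. The red-to-green fluorescence shift was read by flow cytometry (488 nm excitation). At least 3 experiments were run, each in triplicate.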
On the technique in general: In flow cytometry, cells or beads pass a laser one at a time.
Regarding `c1ccc2c(c1)SCc1c-2[nH]c2ccccc12`, the inhibition entry is “Active”.

For another data set the target is unchanged. Description: Inhibition of 15-LOX-1 in mouse HT22 cells assessed as protection against glutamate-induced cell death by measuring increase in cell viability at 1 uM cotreated with glutamate measured for 16 to 20 hrs by MTT assay. Format: cell-based. The conditions noted are these: HT-22, in the assay text read “14 to 16 hrs” for “16 to 20 hrs”. A digest of the protocol:
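HT-22 cells were seeded at 8x10^3 per well and incubated overnight. They were challenged with 4 mM glutamate in DMEM/10% FCS. Inhibitor was given either with glutamate (1-20 µM; PD146176 at 1 µM) or added at 5 or 10 µM 2, 4, 6 or 8 h after glutamate. After 14-16 h, MTT was added at 0.5 mg/mL for 1 h at 37 °C. Formazan was dissolved in DMSO and read at 570 nm minus 630 nm background, expressed relative to control. Three experiments were run with 6-8 replicates each.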
Consider `c1ccc2c(c1)SCc1c-2[nH]c2ccccc12`, for which the inhibition entry is “Active”.

For a further data set the target is unchanged. Description: Inhibition of 15-LOX-1 in mouse HT22 cells assessed as protection against glutamate-induced cell impedance at 1 uM cotreated with glutamate up to 16 hrs by real time cell viability assay. It is filed as cell-based. The settings on record: HT-22. A digest of the protocol: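 HT-22 cells were seeded at 8x10^3 per well, incubated overnight, then given 4 mM glutamate. Inhibitor was either co-applied (1-20 µM; PD146176 at 1 µM) or added at 10 µM 2, 4, 6 or 8 h after glutamate. Impedance was recorded in real time for 16-20 h, with cell index normalized just before glutamate addition.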
With `c1ccc2c(c1)SCc1c-2[nH]c2ccccc12`, the inhibition result is “Active”.

Compound in a further data set: CCCCNC(=O)c1cc(-c2ccccc2)sc1N
Description: Competitive inhibition of human 15-LOX-1 assessed as apparent Km at 5 uM by Lineweaver-Burk plot analysis (reference value: 9.1 +/- 3.4 microM).
Conditions: not given
A digest of the protocol: (§1)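 Purified enzyme activity was read as UV absorbance at 234 nm of the product formed from linoleic acid substrate, in 96-well format. Substrate-dependence runs were done with and without inhibitor. Apparent Km and Vmax were derived from Lineweaver-Burk plots.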
One may read the Km as the substrate concentration at which the rate is half of its maximum. As to B1, the Km was 14.2 µM.

Compound in the next data set: CCCCNC(=O)c1cc(-c2ccccc2)sc1N
Description: Competitive inhibition of human 15-LOX-1 assessed as apparent Km at 15 uM by Lineweaver-Burk plot analysis (reference value: 9.1 +/- 3.4 microM).
Conditions: not given
A digest of the protocol:
as §1
Turning to B1, the Km turned out to be 38.2 µM.
